# Measured values taken from ChEMBL document CHEMBL4118065, “Design, synthesis and antimycobacterial activity of novel imidazo[1,2-a]pyridine-3-carboxamide derivatives” (Eur J Med Chem, 2017).
# Tested on: Mycobacterium tuberculosis
# Test: Antimycobacterial activity against Mycobacterium tuberculosis H37Rv ATCC 27294 after 7 days by microplate Alamar blue assay
# Assay type: functional
# Conditions: H37Rv ATCC 27294, 168 h
# Outline: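 MABA against replicating M. tuberculosis. Cells grown to late log phase (70–100 Klett units) in 7H9 broth with 0.2% glycerol, 0.05% Tween 80 and 10% ADC. They were washed in PBS, filtered (8 µm) and frozen. Twofold compound dilutions received 2×10^5 CFU per well at 37 °C. Tween 80 and Alamar blue were added on day 7, then 16–24 h more. Fluorescence read at 530/590 nm. MIC = lowest concentration giving ≥90% fluorescence reduction versus bacterium-only controls.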
row,Structure (SMILES),MIC90 [µM]
1,Cc1ccc2nc(C)c(C(=O)NCCCOc3ccc(Br)cc3)n2c1,0.62
2,Cc1ccn2c(C(=O)NCCCNc3ccc(C(C)(C)C)cc3)c(C)nc2c1,10.6
3,NNC(=O)c1ccncc1 [ISONIAZID],0.36
4,Cc1ccc2nc(C)c(C(=O)NCCNc3cccc(C(F)(F)F)c3)n2c1,5.31
5,Cc1ccc2nc(C)c(C(=O)N3CCN(c4ccccc4)CC3)n2c1,95.4
6,Cc1ccc2nc(C)c(C(=O)NCCOCc3ccccc3)n2c1,1.93
7,Cc1ccc2nc(C)c(C(=O)N3CCN(c4ccccn4)CC3)n2c1,> 95
8,Cc1ccc2nc(C)c(C(=O)NCCN3CCN(c4ccccc4)CC3)n2c1,0.66
9,Cc1ccn2c(C(=O)NCCCNc3ccccc3)c(C)nc2c1,12.4
10,Cc1ccc2nc(C)c(C(=O)NCCNc3ccc(C(F)(F)F)cc3)n2c1,42.5
11,Cc1ccc2nc(C)c(C(=O)N3CCC(c4ccc(F)cc4)CC3)n2c1,90.3
12,COc1ccc(NCCNC(=O)c2c(C)nc3cc(C)ccn23)cc1,47.3
13,Cc1ccc2nc(C)c(C(=O)N3CCN(c4ccc(Br)cc4)CC3)n2c1,> 77
14,Cc1ccc2nc(C)c(C(=O)NCCCNc3ccc(F)cc3)n2c1,1.47
15,Cc1ccn2c(C(=O)NCCCNc3ccc([N+](=O)[O-])cc3)c(C)nc2c1,> 87
16,Cc1ccc2nc(C)c(C(=O)NCCNc3ccccc3)n2c1,0.81
17,Cc1ccc2nc(C)c(C(=O)N3CCN(c4ccc(F)cc4F)CC3)n2c1,> 86
18,Cc1ccc2nc(C)c(C(=O)NCCNc3ccccc3F)n2c1,0.76
19,Cc1ccc2nc(C)c(C(=O)N3CCN(c4ccc([N+](=O)[O-])cc4)CC3)n2c1,84.4
20,Cc1ccc2nc(C)c(C(=O)NCCNc3ccc(F)cc3)n2c1,1.53

row,Structure (SMILES),MIC90 [µM]
1,Cc1ccc2nc(C)c(C(=O)NCCNc3ccc(Cl)c(F)c3)n2c1,1.39
2,Cc1ccc(N2CCN(C(=O)c3c(C)nc4ccc(C)cn34)CC2)cc1,46
3,Cc1ccc2nc(C)c(C(=O)NCCNc3ccc(C(C)(C)C)cc3)n2c1,0.041
4,Cc1ccc2nc(C)c(C(=O)N3CCN(c4ccncc4)CC3)n2c1,95
5,Cc1ccc2nc(C)c(C(=O)NCCNCc3ccc(Br)cc3)n2c1,9.97
6,Cc1ccc2nc(C)c(C(=O)N3CCN(c4ccccc4F)CC3)n2c1,> 90
7,Cc1ccc2nc(C)c(C(=O)NCCCNc3ccc([N+](=O)[O-])cc3)n2c1,> 87
8,Cc1ccc2nc(C)c(C(=O)NCCCNc3ccc(C(C)(C)C)cc3)n2c1,1.32
9,Cc1ccc2nc(C)c(C(=O)NCCOCc3ccc(Br)cc3)n2c1,0.62
10,Cc1ccc2nc(C)c(C(=O)NCCNCc3ccccc3)n2c1,49.6
11,Cc1ccc2nc(C)c(C(=O)N3CCN(c4ccc(F)cc4)CC3)n2c1,90.3
12,Cc1ccc2nc(C)c(C(=O)NCCOc3ccc(Br)cc3)n2c1,0.038
13,Cc1ccc2nc(C)c(C(=O)NCCNc3ccc([N+](=O)[O-])cc3)n2c1,> 90
14,Cc1ccc2nc(C)c(C(=O)NCCCNc3ccccc3)n2c1,6.21
15,COc1ccc(N2CCN(C(=O)c3c(C)nc4ccc(C)cn34)CC2)cc1,> 87
16,Cc1ccc2nc(C)c(C(=O)NCCNc3ccc(C)c(C)c3)n2c1,0.18
17,CO[C@H]1/C=C/O[C@@]2(C)Oc3c(C)c(O)c4c(O)c(c(/C=N/N5CCN(C)CC5)c(O)c4c3C2=O)NC(=O)/C(C)=C\C=C\[C@H](C)[C@H](O)[C@@H](C)[C@@H](O)[C@@H](C)[C@H](OC(C)=O)[C@@H]1C [RIFAMPIN],0.071
18,Cc1ccc2nc(C)c(C(=O)N3CCN(c4ccc(Cl)cc4)CC3)n2c1,43.5
19,Cc1ccc2nc(C)c(C(=O)NCCNc3ccc(Br)cc3)n2c1,0.64
20,COc1ccc(NCCNC(=O)c2c(C)nc3ccc(C)cn23)cc1,0.044

# Tested on: not listed separately
# Test: Cytotoxicity against African green monkey Vero cells assessed as decrease in cell viability after 72 hrs by MTT assay
# Assay type: cell-based
# Conditions: chlorocebus sabaeus
# Outline: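 Vero cells grown in MEM with Earle's salts plus 10% FBS, 37 °C, 5% CO2; seeded at 1 × 10⁴ cells per well, allowed 24 h recovery, then medium replaced with assay medium with or without compound (1000 to 4 μg/mL). After 72 h exposure, viability read by MTT; CC50 calculated by Bliss analysis.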
row,Structure (SMILES),CC50 at 72 h [µM]
1,Cc1ccc2nc(C)c(C(=O)NCCNc3ccc(C(C)(C)C)cc3)n2c1,57.6
2,COc1ccc(NCCNC(=O)c2c(C)nc3ccc(C)cn23)cc1,193

# Tested on: not listed separately
# Test: Selectivity index, ratio of CC50 for African green monkey Vero cells to MIC=>90 for Mycobacterium tuberculosis H37Rv ATCC 27294
# Assay type: toxicity
# Conditions: read-out: Selectivity Index
# Outline: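 Vero cells in MEM with Earle's salts and 10% FBS, 37 °C, 5% CO₂. Seeded at 1×10⁴ cells/well and recovered 24 h. Exposed to compound at 1000 to 4 μg/mL for 72 h. Viability by MTT. CC50 by Bliss analysis. SI is CC50 divided by MABA MIC against H37Rv ATCC 27294.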
row,Structure (SMILES),selectivity ratio
1,Cc1ccc2nc(C)c(C(=O)NCCNc3ccc(C(C)(C)C)cc3)n2c1,1400
2,COc1ccc(NCCNC(=O)c2c(C)nc3ccc(C)cn23)cc1,4400
